According to article PMC10731006 (Heliyon, 2023):
Converted amounts (≈) assume the structure as drawn. “Also recorded” adds a separate entry of the source.

How the values were obtained:
[1] = tested on: human dermal fibroblast (HDF, human dermal cell line); experiment: MTT cytotoxicity assay, normal cells; type: cell-based; details: Homo sapiens, Fibroblast, 96 h, read-out: IC50 HDF
Method in brief: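 Human dermal fibroblasts were maintained in DMEM with 10% FCS, 2 mM L-glutamine and 1% penicillin-streptomycin (37 °C, 5% CO2). They were seeded at 1 × 10^4 cells/ml, allowed to adhere overnight, then treated 96 h with serially diluted test compound (six final levels, 1–600) beside DMSO-matched vehicle and cisplatin controls. Then MTT 5 mg/ml was added for 4 h, formazan taken up in DMSO, and absorbance read at 540 nm, in triplicate. IC50 was fitted.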

[2] = tested on: glioblastoma (U-87 MG) cells; experiment: MTT cytotoxicity assay, U-87 MG; type: cell-based, human; details: for IC50: Homo sapiens, U-87 MG, 96 h, read-out: IC50 U87; for SI U87 (selectivity index): IC50 in HDF / IC50 in U87, 96 h
Method in brief: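 U-87 MG cells were cultured in DMEM with 10% FCS, 2 mM L-glutamine and 1% penicillin-streptomycin at 37 °C, 5% CO2. Seeding was 1 × 10^4 cells/ml; after overnight adherence, test compound diluted in medium (six final levels, 1–600) was applied for 96 h alongside DMSO-matched and cisplatin controls. Read-out: MTT 5 mg/ml for 4 h, DMSO solubilisation, A540, in triplicate, IC50 fitted. SI = IC50 in HDF / IC50 in U87.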

[3] = tested on: breast cancer (MCF7) cells; experiment: MTT cytotoxicity assay, MCF7; type: cell-based, human; details: for IC50: Homo sapiens, MCF7, 96 h, read-out: IC50 MCF-7; for SI MCF-7 (selectivity index): IC50 in HDF / IC50 in MCF-7, 96 h
Method in brief: (§1)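 Cells were grown in RPMI 1640 with 10% FCS, 2 mM L-glutamine and 1% penicillin-streptomycin at 37 °C under 5% CO2. They were seeded at 1 × 10^4 cells/ml, left overnight to adhere, and exposed 96 h to test compound diluted in medium (six final levels, 1–600), with DMSO-matched and cisplatin controls. MTT at 5 mg/ml was added for 4 h, formazan dissolved in DMSO, and A540 read, in triplicate. IC50 was fitted from the data. SI = IC50 in HDF / IC50 in this line.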

[4] = tested on: non-small cell lung cancer (A549) cells; experiment: MTT cytotoxicity assay, A549; type: cell-based, human; details: for IC50: Homo sapiens, A549, 96 h, read-out: IC50 A549; for SI A549 (selectivity index): IC50 in HDF / IC50 in A549, 96 h
Method in brief: as §1

[5] = DPPH radical scavenging assay
[6] = ABTS radical scavenging assay
[7] = tested on: Bacillus cereus (ATCC 11778); experiment: Agar diffusion test, B. cereus; type: cell-based; details: ATCC11778, read-out: Zone of inhibition BC
[8] = tested on: Staphylococcus aureus (ATCC 10145); experiment: Agar diffusion test, S. aureus; type: cell-based; details: ATCC10145, read-out: Zone of inhibition SA
[9] = tested on: Escherichia coli (ATCC 25922); experiment: Agar diffusion test, E. coli; type: cell-based; details: ATCC25922, read-out: Zone of inhibition EC
[10] = tested on: Pseudomonas aeruginosa (ATCC 13048); experiment: Agar diffusion test, P. aeruginosa; type: cell-based; details: ATCC13048, read-out: Zone of inhibition PA
[11] = tested on: B. subtilis (ATCC 6633); experiment: Micro-broth dilution assay; type: cell-based; details: Bacillus subtilis, ATCC6633, read-out: MIC BS
[12] = tested on: Bacillus cereus (ATCC 11778); experiment: Micro-broth dilution assay; type: cell-based; details: ATCC11778, read-out: MIC BC
[13] = tested on: Staphylococcus aureus (ATCC 10145); experiment: Micro-broth dilution assay; type: cell-based; details: ATCC10145, read-out: MIC SA
[14] = tested on: Escherichia coli (ATCC 25922); experiment: Micro-broth dilution assay; type: cell-based; details: ATCC25922, read-out: MIC EC
[15] = tested on: Pseudomonas aeruginosa (ATCC 13048); experiment: Micro-broth dilution assay; type: cell-based; details: ATCC13048, read-out: MIC PA
[16] = tested on: Gram-positive and Gram-negative bacterial test strains; experiment: Antibacterial activity, whole panel of test strains; type: cell-based
Method in brief: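 Disc diffusion followed CLSI (2012). Test compound at 10, 50 and 100 μg/disc was loaded on 6-mm blank filter discs laid on Mueller Hinton agar seeded at 10^6 cells/ml. Strains were S. aureus ATCC 10145, B. cereus ATCC 11778, B. subtilis ATCC 6633, P. aeruginosa ATCC 13048 and E. coli ATCC 25922. Inhibition zones were recorded.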

[17] = tested on: cancer cell lines (U87, MCF-7 and A549) compared to normal cells (HDF); experiment: MTT cytotoxicity, cancer cell lines compared to normal cells; type: cell-based, human; details: 96 h treatment
Method in brief: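 A549 and MCF7 grown in RPMI 1640, HDF and U87 in DMEM, each with 10% FCS, 2 mM L-glutamine, 1% pen-strep, 37 °C, 5% CO2. Cells at 1 × 10^4 cells/ml were adhered overnight, then exposed 96 h to test compound (final 1–600 […] in medium). Controls were blank, untreated, DMSO-matched and cisplatin (1–100 μM/mL). MTT 5 mg/ml for 4 h; DMSO-solubilised formazan read at 540 nm, triplicate. IC50 from curve fitting; selectivity index = HDF IC50 / cancer-line IC50.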

[18] = tested on: B. subtilis (ATCC 6633); experiment: Agar diffusion test, B. subtilis; type: cell-based; details: Bacillus subtilis, ATCC6633, read-out: Zone of inhibition BS

| Structure (SMILES) | IC50 [1] [µM] | IC50 [2] [µM] | SI U87 (selectivity index) [2] | IC50 [3] [µM] | SI MCF-7 (selectivity index) [3] | IC50 [4] [µM] | SI A549 (selectivity index) [4] | IC50 ± SD, DPPH [5] [µg/mL] | % inhibition ±SD, DPPH ([5]; 10 μg/ml) [%] | % inhibition ±SD, DPPH ([5]; 25 μg/ml) [%] | % inhibition ±SD, DPPH ([5]; 50 μg/ml) [%] | % inhibition ±SD, DPPH ([5]; 100 μg/ml) [%] | IC50 ± SD, ABTS [6] [µg/mL] | % inhibition ±SD, ABTS ([6]; 5 μg/ml) [%] | % inhibition ±SD, ABTS ([6]; 10 μg/ml) [%] | % inhibition ±SD, ABTS ([6]; 25 μg/ml) [%] | % inhibition ±SD, ABTS ([6]; 50 μg/ml) [%] | % inhibition ±SD, ABTS ([6]; 100 μg/ml) [%] | zone of inhibition at 100 µg/disc [7] [mm] | zone of inhibition at 300 µg/disc [7] [mm] | further results |
| --- | --- | --- | --- | --- | --- | --- | --- | --- | --- | --- | --- | --- | --- | --- | --- | --- | --- | --- | --- | --- | --- |
| COC(=O)c1cn(C2CC2)c2cc(N3CCN(C(=O)c4c(C)nnn4-c4ccc(Cl)cc4)CC3)c(F)cc2c1=O [Compound 6c, methyl 7-(4-(1-(4-chlorophenyl)-4-methyl-1H-1,2,3-triazole-5-carbonyl)piperazin-1-yl)-1-cyclopropyl-6-fluoro-4-oxo-1,4-dihydroquinoline-3-carboxylate] | 294 ± 11.4 | 12.3 ± 5.5 | 23.9 | 61.6 ± 11.1 | 4.8 | 239 ± 7.9 | 1.2 | 43.1 ± 1.8 (≈ 76.3 µM) | 24.6 ± 1.8 | 31.7 ± 0.3 | 52.2 ± 0.2 | 71.4 ± 0.7 | 35.1 ± 2.0 (≈ 62.1 µM) | 14.8 ± 0.6 | 33.3 ± 0.8 | 42.7 ± 0.4 | 59.8 ± 0.3 | 65.7 ± 0.1 | 12.7 ± 0.6 | 13.7 ± 1.1 | zone of inhibition at 500 µg/disc [7]: 15.3 ± 0.7 mm; zone of inhibition at 100 µg/disc [8]: 10.6 ± 1.2 mm; zone of inhibition at 300 µg/disc [8]: 12.3 ± 0.6 mm; zone of inhibition at 500 µg/disc [8]: 13.3 ± 0.3 mm; zone of inhibition at 100 µg/disc [9]: 11.3 ± 0.7 mm; zone of inhibition at 300 µg/disc [9]: 13.6 ± 1.2 mm; zone of inhibition at 500 µg/disc [9]: 14.6 ± 0.3 mm; zone of inhibition at 100 µg/disc [10]: 12.3 ± 0.6 mm; zone of inhibition at 300 µg/disc [10]: 14.6 ± 0.6 mm; zone of inhibition at 500 µg/disc [10]: 16.3 ± 0.6 mm; MIC [11]: > 500 µg/mL; MIC [12]: 500 µg/mL (≈ 885 µM); MIC [13]: > 500 µg/mL; MIC [14]: > 500 µg/mL; MIC [15]: 500 µg/mL (≈ 885 µM); inhibition zones, range over susceptible strains ([16]; agar diffusion): 13 to 16 mm; cytotoxic / anti-proliferative activity in words [17]: significant cytotoxic activity against only U-87 and MCF-7 cancer cell lines |
| COC(=O)c1cn(C2CC2)c2cc(N3CCN(C(=O)c4c(C)nnn4Cc4ccc(F)cc4)CC3)c(F)cc2c1=O [Compound 6a, methyl 7-(4-(1-(4-fluorobenzyl)-4-methyl-1H-1,2,3-triazole-5-carbonyl)piperazin-1-yl)-1-cyclopropyl-6-fluoro-4-oxo-1,4-dihydroquinoline-3-carboxylate] | 504 ± 19.9 | 34.6 ± 7.8 | 14.6 | 112 ± 10.1 | 4.5 | 139 ± 9.3 | 3.6 | 32.6 ± 2.9 (≈ 57.9 µM) | 40.2 ± 0.4 | 47.2 ± 1.0 | 53.2 ± 0.9 | 63.3 ± 0.8 | 17.8 ± 1.1 (≈ 31.6 µM) | 22.7 ± 0.2 | 48.7 ± 0.5 | 53.5 ± 0.3 | 71.1 ± 1.0 | 75.5 ± 0.5 | 12.7 ± 0.6 | 14.6 ± 0.3 | % inhibition ±SD, DPPH ([5]; 5 μg/ml): 27.04 ± 0.2%; zone of inhibition at 100 µg/disc [18]: 11.3 ± 1.2 mm; zone of inhibition at 300 µg/disc [18]: 13.1 ± 0.6 mm; zone of inhibition at 500 µg/disc [18]: 14.6 ± 0.7 mm; zone of inhibition at 500 µg/disc [7]: 15.3 ± 0.3 mm; MIC [11]: 500 µg/mL (≈ 889 µM); MIC [12]: 500 µg/mL (≈ 889 µM); MIC [13]: > 500 µg/mL; MIC [14]: > 500 µg/mL; MIC [15]: > 500 µg/mL; antibacterial activity in words [16]: bioactivity against Gram-positive bacterial test strains; cytotoxic / anti-proliferative activity in words [17]: remarkable anti-proliferative activity against all three cell-lines; also recorded: significant cytotoxic activity against all cancer cell lines |
